Assay results: ChEMBL document CHEMBL4680127, “Rational design and Structure-Activity relationship of coumarin derivatives effective on HIV-1 protease and partially on HIV-1 reverse transcriptase” (Eur J Med Chem, 2020)

Assays:
[1] = molecular target: Human immunodeficiency virus type 1 protease (Human immunodeficiency virus 1, UniProt Q72874); assay: Inhibition of recombinant HIV1 protease measured assessed as hydrolysis of fluorogenic substrate by FRET assay
Summary of the method: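 Wild-type HIV-1 protease activity was read by FRET. Each assay was run in triplicate. IC50 values are means (±1 standard deviation) from three independent experiments.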

[2] = system: Human immunodeficiency virus 1; assay: Antiviral activity against wild type HIV1 assessed as inhibitory effect on virus producing cells at 10 uM by cell based inhibition assay; assay type: functional
Summary of the method: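 Late-stage single-round assay: compound at 10 μM was added to the medium of virus-producing cells 5 h after transfection and incubated 48 h. Pseudotyped virus from the supernatant then infected SupT1 cells for 48 h. Luciferase in the newly infected cells gave percent inhibition. Quadruplicate.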

[3] = system: Human immunodeficiency virus 1; assay: Antiviral activity against wild type HIV1 infected in human SupT1 cells assessed as inhibitory effect at 100 nM by cell based inhibition assay; assay type: functional; details: Human immunodeficiency virus 1, SUP-T1
Summary of the method: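 1×10^6 SupT1 cells were infected with HIV-1 NL4-3 by spin infection, with 10 µg/mL polybrene and test agent at 100 nM present during infection. Activity is expressed as percent inhibition of viral growth.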

[4] = molecular target: T1, Human immunodeficiency virus type 1 reverse transcriptase (Human immunodeficiency virus 1, UniProt Q72547); assay: Inhibition of HIV-1 NL4-3 reverse transcriptase expressed in Escherichia coli assessed as polymerization by one-step real-time RT-PCR assay
[5] = system: Human immunodeficiency virus 1; assay: Antiviral activity against wild type HIV1 assessed as inhibitory effect on virus infected cells at 10 uM by cell based inhibition assay; assay type: functional
Summary of the method: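 Single-round assay of the early stage: SupT1 cells were first infected with pseudotyped HIV-1, then exposed to compound at 10 μM for 48 h. Luciferase activity was measured and expressed as percent inhibition.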

[6] = molecular target: T1, Human immunodeficiency virus type 1 reverse transcriptase; assay: Inhibition of HIV-1BH10 reverse transcriptase expressed in Escherichia coli assessed as polymerization by one-step real time RT-PCR assay

`CC(C)CN(C[C@@H](O)[C@H](Cc1ccccc1)NCc1cc(=O)oc2cc(O)ccc12)S(=O)(=O)c1ccc([N+](=O)[O-])cc1` gave an IC50 [1] of 0.14 µM and an inhibition at 10 µM [2] of 73.2%.
`COc1ccc(S(=O)(=O)N(CC(C)C)C[C@@H](O)[C@H](Cc2ccccc2)NC(=O)Cc2cc(=O)oc3cc(O)ccc23)cc1` gave an IC50 [1] of 0.00162 µM, an inhibition at 0.1 µM [3] of 45.5% and an inhibition at 10 µM [2] of 82.9%. For the same compound, the IC50 [4] was 459 µM.
`Cc1ccnc2c1NC(=O)c1cccnc1N2C1CC1` [NEVIRAPINE] was tested, and the inhibition at 0.1 µM [3] was 77%.
In the case of `COc1ccc2c(CC(=O)N[C@@H](Cc3ccccc3)[C@H](O)CN(CC(C)C)S(=O)(=O)c3ccc([N+](=O)[O-])cc3)cc(=O)oc2c1`, the IC50 [1] is reported as 0.0558 µM, the inhibition at 10 µM [5] is reported as 43.7% and the IC50 [4] is reported as 373 µM.
In the case of `COc1ccc(S(=O)(=O)N(CC(C)C)C[C@@H](O)[C@H](Cc2ccccc2)NC(=O)Oc2ccc3c(C)cc(=O)oc3c2)cc1`, the IC50 [1] is reported as 0.16 µM and the IC50 [6] is reported as greater than 1000 µM.
In the case of `CC(C)CN(C[C@@H](O)[C@H](Cc1ccccc1)NC(=O)Cc1cc(=O)oc2cc(N(C)C)ccc12)S(=O)(=O)c1ccc(N)cc1`, the IC50 [1] is reported as 0.0751 µM, the inhibition at 10 µM [5] is reported as 18.4% and the IC50 [4] is reported as 572 µM.
For `CC(C)CN(C[C@@H](O)[C@H](Cc1ccccc1)NC(=O)c1cc2ccc(O)cc2oc1=O)S(=O)(=O)c1ccc([N+](=O)[O-])cc1`, the IC50 [1] was 0.0621 µM, the inhibition at 10 µM [5] was 91% and the inhibition at 10 µM [2] was 74%. It also gave an IC50 [4] of 189 µM.
In the case of `COc1ccc(S(=O)(=O)N(CC(C)C)C[C@@H](O)[C@H](Cc2ccccc2)NC(=O)Oc2c3occc3cc3ccc(=O)oc23)cc1`, the IC50 [1] is reported as 0.12 µM and the IC50 [6] is reported as greater than 1000 µM.
`COc1ccc2c(CC(=O)N[C@@H](Cc3ccccc3)[C@H](O)CN(CC(C)C)S(=O)(=O)c3ccc(N)cc3)cc(=O)oc2c1` was tested, and the IC50 [1] was 0.0154 µM, the inhibition at 10 µM [5] was 7.72% and the IC50 [4] was 411 µM.
Compound `CC(C)CN(C[C@@H](O)[C@H](Cc1ccccc1)NC(=O)c1cc2ccccc2oc1=O)S(=O)(=O)c1ccc(N)cc1` has an IC50 [1] of 0.156 µM, an inhibition at 10 µM [5] of 1.34% and an IC50 [4] of 75.3 µM.
`CC(C)CN(C[C@@H](O)[C@H](Cc1ccccc1)NC(=O)O[C@H]1CO[C@H]2OCC[C@H]21)S(=O)(=O)c1ccc(N)cc1` showed an inhibition at 10 µM [2] of 30.8%.
`CC(C)CN(C[C@@H](O)[C@H](Cc1ccccc1)NC(=O)c1cc2ccc(O)cc2oc1=O)S(=O)(=O)c1ccc(N)cc1` was tested, and the IC50 [1] was 0.0277 µM, the inhibition at 10 µM [5] was 27% and the IC50 [4] was 554 µM.
Work on `CC(C)CN(C[C@@H](O)[C@H](Cc1ccccc1)NC(=O)Cc1cc(=O)oc2cc(N(C)C)ccc12)S(=O)(=O)c1ccc([N+](=O)[O-])cc1` yielded an IC50 [1] of 0.276 µM, an inhibition at 10 µM [5] of 14.7% and an IC50 [6] greater than 1000 µM.
In the case of `CC(C)CN(C[C@@H](O)[C@H](Cc1ccccc1)NC(=O)Cc1cc(=O)oc2cc(O)ccc12)S(=O)(=O)c1ccc(N)cc1`, the IC50 [1] is reported as 0.0379 µM, the IC50 [6] is reported as greater than 1000 µM and the inhibition at 10 µM [2] is reported as 17.9%.
Work on `CC(C)CN(C[C@@H](O)[C@H](Cc1ccccc1)NC(=O)Cc1cc(=O)oc2cc(O)ccc12)S(=O)(=O)c1ccc([N+](=O)[O-])cc1` yielded an IC50 [1] of 0.0111 µM, an inhibition at 10 µM [5] of 3.91% and an inhibition at 10 µM [2] of 73.4%. For the same compound, the IC50 [4] was 367 µM.
`COc1ccc2cc(C(=O)N[C@@H](Cc3ccccc3)[C@H](O)CN(CC(C)C)S(=O)(=O)c3ccc(N)cc3)c(=O)oc2c1` gave an IC50 [1] of 0.102 µM, an inhibition at 10 µM [5] of 23.2% and an IC50 [4] of 706 µM.
For `COc1ccc2cc(C(=O)N[C@@H](Cc3ccccc3)[C@H](O)CN(CC(C)C)S(=O)(=O)c3ccc([N+](=O)[O-])cc3)c(=O)oc2c1`, the IC50 [1] was 0.221 µM, the inhibition at 10 µM [5] was 0.45% and the IC50 [6] was greater than 1000 µM.
In the case of `CC(C)CN(C[C@@H](O)[C@H](Cc1ccccc1)NC(=O)c1cc2ccccc2oc1=O)S(=O)(=O)c1ccc([N+](=O)[O-])cc1`, the IC50 [1] is reported as 0.298 µM, the inhibition at 10 µM [5] is reported as 27.1% and the IC50 [6] is reported as greater than 1000 µM.
With `CC(C)CN(C[C@@H](O)[C@H](Cc1ccccc1)NC(=O)c1ccc2oc(=O)ccc2c1)S(=O)(=O)c1ccc(N)cc1` the IC50 [1] was 0.0004 µM, the inhibition at 10 µM [5] was 5.61% and the inhibition at 10 µM [2] was 98.7%. The IC50 [4] was 398 µM.
Work on `Cc1cc(=O)oc2cc(OC(=O)N[C@@H](Cc3ccccc3)[C@H](O)CN(CC(C)C)S(=O)(=O)c3ccc([N+](=O)[O-])cc3)ccc12` yielded an IC50 [1] of 1.02 µM and an IC50 [6] greater than 1000 µM.
`COc1ccc(S(=O)(=O)N(CC(C)C)C[C@@H](O)[C@H](Cc2ccccc2)NCc2cc(=O)oc3cc(O)ccc23)cc1` gave an IC50 [1] of 0.053 µM and an inhibition at 10 µM [2] of 88.8%.
Work on `COc1ccc(S(=O)(=O)N(CC(C)C)C[C@@H](O)[C@H](Cc2ccccc2)NC(=O)c2ccc3oc(=O)ccc3c2)cc1` yielded an IC50 [1] of 0.00184 µM, an inhibition at 10 µM [5] of 1.26% and an inhibition at 10 µM [2] of 99.5%. For the same compound, the IC50 [4] was 597 µM.
For `O=C1Nc2ccc(Cl)cc2[C@@](C#CC2CC2)(C(F)(F)F)O1` [EFAVIRENZ], the inhibition at 10 µM [2] was 100%.
`COc1ccc(S(=O)(=O)N(CC(C)C)C[C@@H](O)[C@H](Cc2ccccc2)NC(=O)c2cc3ccc(OC)cc3oc2=O)cc1` gave an IC50 [1] of 0.0467 µM, an inhibition at 10 µM [5] of 8.28% and an IC50 [4] of 370 µM.
Compound `COc1ccc(S(=O)(=O)N(CC(C)C)C[C@@H](O)[C@H](Cc2ccccc2)NC(=O)c2cc3ccc(O)cc3oc2=O)cc1` has an IC50 [1] of 0.0395 µM, an inhibition at 10 µM [5] of 12.3% and an IC50 [4] of 421 µM.
In the case of `CC(C)CN(C[C@@H](O)[C@H](Cc1ccccc1)NC(=O)c1ccc2oc(=O)ccc2c1)S(=O)(=O)c1ccc([N+](=O)[O-])cc1`, the IC50 [1] is reported as 0.0026 µM, the IC50 [6] is reported as greater than 1000 µM and the inhibition at 10 µM [2] is reported as 98.5%.
Compound `COc1ccc(S(=O)(=O)N(CC(C)C)C[C@@H](O)[C@H](Cc2ccccc2)NC(=O)Cc2cc(=O)oc3cc(OC)ccc23)cc1` has an IC50 [1] of 0.0155 µM, an inhibition at 10 µM [5] of 17.7% and an IC50 [4] of 242 µM.
`COc1ccc(S(=O)(=O)N(CC(C)C)C[C@@H](O)[C@H](Cc2ccccc2)NC(=O)Cc2cc(=O)oc3cc(N(C)C)ccc23)cc1` showed an IC50 [1] of 0.211 µM, an inhibition at 10 µM [5] of 43.8% and an IC50 [4] of 355 µM.
With `COc1ccc(S(=O)(=O)N(CC(C)C)C[C@@H](O)[C@H](Cc2ccccc2)NC(=O)c2cc3ccccc3oc2=O)cc1` the IC50 [1] was 0.0728 µM, the inhibition at 10 µM [5] was 44.8% and the IC50 [4] was 474 µM.
With `CC(C)CN(C[C@@H](O)[C@H](Cc1ccccc1)NC(=O)Oc1c2occc2cc2ccc(=O)oc12)S(=O)(=O)c1ccc([N+](=O)[O-])cc1` the IC50 [1] was 1.53 µM and the IC50 [6] was greater than 1000 µM.
